Measured values: ChEMBL document CHEMBL4350954, “Identification of Thienopyrimidine Scaffold as an Inhibitor of the ABC Transport Protein ABCC1 (MRP1) and Related Transporters Using a Combined Virtual Screening Approach” (J Med Chem, 2019)

What was measured:
[1] = molecular target: T1, Multidrug resistance-associated protein 1 (Homo sapiens, UniProt P33527); assay: Inhibition of ABCC1 in human H69AR cells preincubated for 30 mins followed by calcein-AM addition measured at 60 secs time interval by fluorescence assay; format: cell-based
Summary of the method: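 Calcein AM accumulation assay in H69AR small-cell lung cancer cells, which express only ABCC1. Inhibited efflux lets calcein AM build up intracellularly, where esterases cleave it to fluorescent calcein. The screen used 10 µM, scaled to a standard ABCC1 inhibitor at 10 µM as 100%. Hits reaching ≥20% inhibition (+SEM) went on to IC50 curves, constrained to that 100% maximum. Values are means of ≥3 independent experiments in duplicate ± SEM.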

[2] = molecular target: T1, Multidrug resistance-associated protein 1; assay: Reversal of ABCC1-mediated multidrug resistance in human H69AR cells assessed as resistance factor by measuring [GI50(resistant cell line without or with compound)/ GI50(sensitive cell line)] at 10 uM incubated for 72 hrs by MTT assay (reference value: 8.2); format: cell-based
[3] = molecular target: T1, Multidrug resistance-associated protein 1; assay: (§1) Reversal of ABCC1 (unknown origin)-mediated multidrug resistance in MDCK2 cells co-expressing MRP1 (unknown origin) assessed as resistance factor by measuring [GI50(resistant cell line without or with compound)/ GI50(sensitive cell line)] at 1 uM incubated for 72 hrs by MTT assay (reference value: 7); format: cell-based
[4] = molecular target: T1, Multidrug resistance-associated protein 1; assay: as §1, with “at 5” for “at 1”; format: cell-based
[5] = molecular target: T1, Multidrug resistance-associated protein 1; assay: as §1, with “at 10” for “at 1”; format: cell-based
[6] = molecular target: T2, ATP-dependent translocase ABCB1 (Homo sapiens, UniProt P08183); assay: Reversal of ABCB1-mediated multidrug resistance in human A2780/ADR cells assessed as resistance factor by measuring [GI50(resistant cell line without or with compound)/ GI50(sensitive cell line)] at 1 uM incubated for 72 hrs by MTT assay (reference value: 49); format: cell-based
Summary of the method: (§2)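 MDR reversal assay with daunorubicin at 10 nM–10 µM, alone or with test compound at 0.5, 1, 5 or 10 µM. Resistant cells were ABCB1-overexpressing A2780/ADR or MDCK II MDR1, with sensitive A2780 or MDCK II cells as comparators. Resistance factor = resistant GI50 / sensitive GI50. EC50 was derived from resistance factors versus modulator concentration. Values are from ≥3 experiments in duplicate ± SEM.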

[7] = molecular target: T2, ATP-dependent translocase ABCB1; assay: as §1, with “ABCB1” for “ABCC1”, “MDR1” for “MRP1”, “5” for “1”, “17)” for “7)”; format: cell-based; summary of the method: as §2
[8] = molecular target: T3, Broad substrate specificity ATP-binding cassette transporter ABCG2 (Homo sapiens, UniProt Q9UNQ0); assay: as §1, with “ABCG2” for “ABCC1”, “BCRP” for “MRP1”, “0.5” for “1”, “27)” for “7)”; format: cell-based
T3 sequence (Q9UNQ0 whole entry): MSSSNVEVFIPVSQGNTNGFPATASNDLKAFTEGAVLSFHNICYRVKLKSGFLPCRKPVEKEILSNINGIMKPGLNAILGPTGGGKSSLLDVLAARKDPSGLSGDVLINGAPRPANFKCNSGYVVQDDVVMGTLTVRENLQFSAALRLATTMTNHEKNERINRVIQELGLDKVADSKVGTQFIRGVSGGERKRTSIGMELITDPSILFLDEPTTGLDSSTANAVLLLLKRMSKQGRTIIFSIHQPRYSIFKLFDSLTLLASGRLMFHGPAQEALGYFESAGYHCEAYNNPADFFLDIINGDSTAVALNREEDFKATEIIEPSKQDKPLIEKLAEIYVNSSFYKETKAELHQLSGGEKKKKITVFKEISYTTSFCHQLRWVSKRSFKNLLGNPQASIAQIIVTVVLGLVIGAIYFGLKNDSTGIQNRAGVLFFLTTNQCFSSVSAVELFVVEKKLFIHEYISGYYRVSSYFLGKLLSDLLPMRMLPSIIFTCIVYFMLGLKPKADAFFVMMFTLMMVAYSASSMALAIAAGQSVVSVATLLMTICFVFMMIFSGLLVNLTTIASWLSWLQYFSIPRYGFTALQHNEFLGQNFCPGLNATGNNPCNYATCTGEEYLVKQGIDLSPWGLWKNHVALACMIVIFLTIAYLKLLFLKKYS

[9] = molecular target: T3, Broad substrate specificity ATP-binding cassette transporter ABCG2; assay: as §1, with “ABCG2” for “ABCC1”, “BCRP” for “MRP1”, “5” for “1”, “27)” for “7)”; format: cell-based
[10] = Growth inhibition of human MCF7 cells incubated for 72 hrs by MTT assay; format: cell-based
Summary of the method: (§3)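 MTT-based cytotoxicity assay giving GI50 of the compound alone in each listed parental, selected or transfected cell line.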

[11] = Growth inhibition of human MCF7/MX cells incubated for 72 hrs by MTT assay; summary of the method: as §3
[12] = Growth inhibition of MDCK2 cells incubated for 72 hrs by MTT assay; format: cell-based, Canis lupus familiaris, MDCK-II; conditions: dog; summary of the method: as §3
[13] = Growth inhibition of MDCK2 cells co-expressing MRP1 (unknown origin) incubated for 72 hrs by MTT assay; format: cell-based, Canis lupus familiaris, MDCK-II; conditions: dog; summary of the method: as §3
[14] = Growth inhibition of human H69AR cells incubated for 72 hrs by MTT assay; summary of the method: as §3
[15] = molecular target: T1, Multidrug resistance-associated protein 1; assay: Competitive inhibition of ABCC1-mediated calcein-AM transport in human H69AR cells at 0.316 to 1.78 uM by Lineweaver-Burk plot analysis; format: cell-based
Summary of the method: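 Kinetic study of calcein AM transport by Lineweaver-Burk analysis. ABCC1 was studied in H69AR cells with calcein AM at 0.25, 0.3, 0.45, 0.6 and 0.8 µM and inhibitor at 0.316, 0.562, 1.00 and 1.78 µM plus a zero control. ABCB1 was studied in A2780/ADR cells with calcein AM at 0.2–0.8 µM and inhibitor at 0.056, 0.100, 0.178 and 0.316 µM plus a zero control.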

ABCC1 (MRP1) = assay: Therapeutic index, ratio of GI50 for human H69AR cells to IC50 for ABCC1 in human H69AR cells; format: toxicity, cell-based; conditions: read-out: TI
Summary of the method: (§4)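 Therapeutic ratio = GI50 from the MTT cytotoxicity assay / IC50 from the inhibition assay in the same cell line. The cell lines were H69AR (calcein AM, ABCC1), A2780/ADR (calcein AM, ABCB1) and MDCK II BCRP (pheophorbide A, ABCG2).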

ABCB1 (P-gp) = assay: Therapeutic index, ratio of GI50 for human A2780/ADR cells to IC50 for ABCB1 in human A2780/ADR cells; format: toxicity, cell-based; conditions: read-out: TI; summary of the method: as §4
ABCG2 (BCRP) = assay: Therapeutic index, ratio of GI50 for MDCK2 cells co-expressing BCRP (unknown origin) to IC50 for ABCG2 (unknown origin) expressed in MDCK2 cells co-expressing BCRP (unknown origin); format: toxicity, cell-based; conditions: dog, read-out: TI; summary of the method: as §4
[16] = molecular target: T3, Broad substrate specificity ATP-binding cassette transporter ABCG2; assay: Reversal of ABCG2-mediated multidrug resistance in human MCF-7/MX cells assessed as resistance factor by measuring [GI50(resistant cell line without or with compound)/ GI50(sensitive cell line)] incubated for 72 hrs by MTT assay (reference value: 789)

T1 sequence (P33527 whole entry): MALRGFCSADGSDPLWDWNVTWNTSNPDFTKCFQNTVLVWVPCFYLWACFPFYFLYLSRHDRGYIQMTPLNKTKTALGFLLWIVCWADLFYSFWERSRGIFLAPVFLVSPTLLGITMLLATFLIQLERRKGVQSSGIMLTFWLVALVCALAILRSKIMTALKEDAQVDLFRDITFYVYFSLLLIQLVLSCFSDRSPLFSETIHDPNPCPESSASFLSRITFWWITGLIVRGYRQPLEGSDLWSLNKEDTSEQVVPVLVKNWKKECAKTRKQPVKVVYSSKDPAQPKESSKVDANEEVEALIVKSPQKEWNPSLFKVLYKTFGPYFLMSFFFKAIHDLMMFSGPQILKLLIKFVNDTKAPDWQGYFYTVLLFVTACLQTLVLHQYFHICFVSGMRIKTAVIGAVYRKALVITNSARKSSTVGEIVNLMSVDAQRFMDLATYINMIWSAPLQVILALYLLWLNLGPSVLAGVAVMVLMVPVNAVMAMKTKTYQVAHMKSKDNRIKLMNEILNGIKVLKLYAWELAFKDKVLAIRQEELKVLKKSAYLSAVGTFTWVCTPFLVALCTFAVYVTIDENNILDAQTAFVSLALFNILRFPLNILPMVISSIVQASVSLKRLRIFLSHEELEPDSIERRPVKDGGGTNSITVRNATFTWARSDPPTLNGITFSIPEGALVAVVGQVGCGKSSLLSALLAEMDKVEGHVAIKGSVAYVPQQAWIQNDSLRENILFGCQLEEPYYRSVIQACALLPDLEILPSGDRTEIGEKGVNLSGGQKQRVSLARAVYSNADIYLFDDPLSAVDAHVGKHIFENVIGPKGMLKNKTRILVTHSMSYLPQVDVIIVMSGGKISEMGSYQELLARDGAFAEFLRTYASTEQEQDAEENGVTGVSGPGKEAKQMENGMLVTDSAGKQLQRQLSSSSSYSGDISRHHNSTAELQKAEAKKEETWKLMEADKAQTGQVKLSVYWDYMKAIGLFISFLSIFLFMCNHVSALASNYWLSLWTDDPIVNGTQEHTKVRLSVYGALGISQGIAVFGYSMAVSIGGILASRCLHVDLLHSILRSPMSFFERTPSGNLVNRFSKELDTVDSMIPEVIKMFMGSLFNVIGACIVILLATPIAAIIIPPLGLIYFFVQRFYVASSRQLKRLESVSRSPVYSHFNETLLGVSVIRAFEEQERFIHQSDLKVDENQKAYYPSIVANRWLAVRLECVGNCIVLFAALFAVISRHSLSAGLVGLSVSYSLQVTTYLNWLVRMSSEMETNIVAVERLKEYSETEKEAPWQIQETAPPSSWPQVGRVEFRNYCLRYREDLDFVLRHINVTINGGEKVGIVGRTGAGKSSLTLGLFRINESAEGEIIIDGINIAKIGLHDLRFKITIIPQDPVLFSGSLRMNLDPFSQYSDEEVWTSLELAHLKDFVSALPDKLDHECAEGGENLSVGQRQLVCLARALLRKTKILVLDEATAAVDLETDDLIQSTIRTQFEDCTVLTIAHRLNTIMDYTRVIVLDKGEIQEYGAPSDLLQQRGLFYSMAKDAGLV
T2 sequence (P08183 whole entry): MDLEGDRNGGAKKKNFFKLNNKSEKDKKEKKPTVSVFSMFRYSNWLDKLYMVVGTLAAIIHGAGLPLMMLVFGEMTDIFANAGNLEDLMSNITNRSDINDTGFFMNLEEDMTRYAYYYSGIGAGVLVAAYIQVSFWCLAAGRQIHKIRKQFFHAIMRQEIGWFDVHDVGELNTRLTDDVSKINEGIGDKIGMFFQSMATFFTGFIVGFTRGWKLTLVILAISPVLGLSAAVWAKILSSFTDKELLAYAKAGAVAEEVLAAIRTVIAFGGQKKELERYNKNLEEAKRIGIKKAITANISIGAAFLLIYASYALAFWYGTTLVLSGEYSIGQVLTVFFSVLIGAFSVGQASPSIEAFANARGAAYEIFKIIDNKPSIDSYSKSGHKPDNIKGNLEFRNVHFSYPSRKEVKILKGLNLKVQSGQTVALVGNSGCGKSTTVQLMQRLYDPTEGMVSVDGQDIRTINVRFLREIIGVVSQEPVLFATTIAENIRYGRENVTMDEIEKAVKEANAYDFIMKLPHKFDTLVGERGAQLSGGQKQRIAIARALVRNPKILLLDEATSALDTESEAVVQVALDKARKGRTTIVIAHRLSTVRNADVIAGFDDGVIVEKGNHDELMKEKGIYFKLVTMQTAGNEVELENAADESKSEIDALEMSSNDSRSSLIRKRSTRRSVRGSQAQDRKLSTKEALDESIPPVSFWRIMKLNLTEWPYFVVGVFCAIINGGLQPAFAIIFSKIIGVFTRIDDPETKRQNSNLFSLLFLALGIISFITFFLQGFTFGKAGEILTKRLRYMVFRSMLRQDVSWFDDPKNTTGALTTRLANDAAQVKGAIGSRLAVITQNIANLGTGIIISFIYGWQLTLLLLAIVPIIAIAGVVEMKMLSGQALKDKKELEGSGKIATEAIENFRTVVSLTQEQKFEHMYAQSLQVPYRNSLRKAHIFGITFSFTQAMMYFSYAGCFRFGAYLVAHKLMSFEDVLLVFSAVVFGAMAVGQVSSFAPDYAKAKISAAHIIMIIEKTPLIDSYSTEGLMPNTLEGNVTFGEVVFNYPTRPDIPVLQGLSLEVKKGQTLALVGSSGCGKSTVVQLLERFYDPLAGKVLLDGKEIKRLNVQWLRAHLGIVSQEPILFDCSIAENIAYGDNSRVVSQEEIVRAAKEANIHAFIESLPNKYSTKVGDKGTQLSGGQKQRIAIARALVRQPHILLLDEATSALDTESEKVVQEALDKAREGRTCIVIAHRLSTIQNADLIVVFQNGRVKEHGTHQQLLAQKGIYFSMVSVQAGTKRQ

Molecule `CC1CCc2c(sc3nc(-c4cccnc4)nc(N4CCN(C(C(N)=O)c5ccccc5)CC4)c23)C1` (centres undefined) has an IC50 [1] of 5.04 µM, a RatioGI50 [2] of 3 and a RatioGI50 [3] of 3.4. For the same molecule, the RatioGI50 [4] was 2.2, the RatioGI50 [5] was 1.4 and the RatioGI50 [6] was 20. The RatioGI50 [7] was 0.9, the RatioGI50 [8] was 21 and the RatioGI50 [9] was 4.5. It also gave a GI50 at 72 h [10] of 57.8 µM, a GI50 at 72 h [11] of 47 µM and a GI50 at 72 h [12] of 27 µM. For the same molecule, the GI50 at 72 h [13] was 42.4 µM, the GI50 at 72 h [14] was 56.9 µM and the “inhibition (INH)” value [15] was “Active”. For the same molecule, the selectivity ratio (ABCC1 (MRP1)) was 11.3, the selectivity ratio (ABCB1 (P-gp)) was 14.9 and the selectivity ratio (ABCG2 (BCRP)) was 6.9. For the same molecule, the RatioGI50 [16] was 53.
